This is an account of results in the array DNA melting data of Ke et al. (doi:10.1101/2024.01.08.574731).

Series [1] is described as follows: folding enthalpy; higher = less favourable; fluorescence melt of hairpins on a sequencing array, two-state fit. The following applies: sodium 0.088 M. An outline of the steps: (§1)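 On a sequenced MiSeq flow cell, library hairpins with annealed Cy3 and quencher oligos were imaged for Cy3 fluorescence in 2.5 °C steps up to 60 °C, in 50 mM Na-HEPES pH 8.0, 25 mM NaCl. Normalisation used pre-quench Cy3 and control constructs. Bootstrapped two-state fits gave melting temperature and folding enthalpy, combined by inverse variance across four replicates and with fitted temperatures raised by 9.35 °C to match UV melts.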

Series [2] is described as follows: melting temperature; fluorescence melt of hairpins on a sequencing array, two-state fit, raised by 9.35 °C to match UV melts. Conditions: sodium 0.088 M. An outline of the steps: as §1

Regarding GCTGTGCGAAAGCCTAGC (((..((....))..))), the folding enthalpy in series [1] is -18.2 kcal/mol. Moreover, the Tm in series [2] was determined as 44.3 °C.

For GCTGTGGGAAACCACGGC ((.((((....)))).)), the folding enthalpy in series [1] is -36.2 kcal/mol. Besides, the Tm in series [2] came out at 58.8 °C.

GCTGTGGGAAACTACGGC ((.((.(....).)).)): the folding enthalpy in series [1] is -31.6 kcal/mol. The Tm in series [2] was determined as 42.6 °C.

Consider GCTGTGTCGAAAGACAGC (((..(((....)))))), for which, in series [1], the folding enthalpy was -17.3 kcal/mol. Also, in series [2], the Tm worked out at 48.9 °C.

For the sequence GCTGTTGGAAACAGCAGC ((((.((....)).)))), in series [1], the folding enthalpy was -12.4 kcal/mol. Moreover, in series [2], the Tm stood at 63 °C.

For GCTGTTGGAAACGACAGC (((((.(....).))))), the folding enthalpy in series [1] was -40.7 kcal/mol. In addition, the Tm in series [2] was determined as 54.7 °C.

As for GCTTAACCGAAAGGTAGC (((..(((....)))))), the folding enthalpy in series [1] is -19 kcal/mol. Further, the Tm in series [2] came to 42.2 °C.

Take GCTTAAGAAATTAAGC ((((((....)))))): in series [1], the folding enthalpy was -26.4 kcal/mol. Besides, the Tm in series [2] turned out to be 43.5 °C.

Turning to GCTTACGAAAGTAAAAGC ((((((....)))..))), the folding enthalpy in series [1] is -27.5 kcal/mol. Besides, in series [2], the Tm was 41.7 °C.

As for GCTTACGAAAGTAAGC ((((((....)))))), in series [1], the folding enthalpy is -31.8 kcal/mol. Also, the Tm in series [2] stood at 68.9 °C.

As to GCTTACGAAAGTAGCAGC ((((((....)))..))), the folding enthalpy in series [1] was -18.4 kcal/mol. For the same sequence, the Tm in series [2] stood at 38.1 °C.

Regarding GCTTACGAAAGTAGGAGC ((((((....)))..))), in series [1], the folding enthalpy was -25.3 kcal/mol. Also, the Tm in series [2] is 35 °C.

For the sequence GCTTACGCGAAAGCGAGC (((..(((....)))))), the folding enthalpy in series [1] is -12.7 kcal/mol. Moreover, the Tm in series [2] was determined as 43 °C.

Take GCTTACGGAAACGTAAAC (.(((((....))))).): the folding enthalpy in series [1] is -17.9 kcal/mol. Besides, the Tm in series [2] is 33.3 °C.

For the sequence GCTTACGGAAACGTGAGC (((.(((....))).))), the folding enthalpy in series [1] is -43.4 kcal/mol. The Tm in series [2] was 52.6 °C.

With GCTTACTCGAAAGAGAGC (((..(((....)))))), the folding enthalpy in series [1] was -14.5 kcal/mol. Further, the Tm in series [2] is 30.1 °C.

Turning to GCTTAGCGAAAGCATAGC (((..((....))..))), the folding enthalpy in series [1] is -16.8 kcal/mol. In series [2], the Tm was determined as 45.7 °C.

On to GCTTAGCGAAAGCCCAGC (((..((....))..))), for which the folding enthalpy in series [1] is -11.5 kcal/mol. For the same sequence, the Tm in series [2] worked out at 33.4 °C.

For the sequence GCTTAGCGAAAGCCGAGC (((..((....))..))), the folding enthalpy in series [1] is -15.8 kcal/mol. Moreover, the Tm in series [2] stood at 42 °C.

For GCTTAGCGAAAGCGTAGC (((..((....))..))), the folding enthalpy in series [1] is -28.9 kcal/mol. In addition, the Tm in series [2] was found to be 61.3 °C.

As for GCTTAGCGAAAGCTACGC ((.((((....)))).)), the folding enthalpy in series [1] is -22.4 kcal/mol. Also, in series [2], the Tm was determined as 51.9 °C.

Consider GCTTAGCGAAAGCTAGGC ((.((((....)))).)), for which, in series [1], the folding enthalpy was -28.3 kcal/mol. Also, the Tm in series [2] was 60.4 °C.

GCTTAGCGAAAGCTCTGC ((..(((....)))..)): in series [1], the folding enthalpy is -16.4 kcal/mol. For the same sequence, the Tm in series [2] is 37.8 °C.

Turning to GCTTAGCGAAAGCTTTGC ((..(((....)))..)), the folding enthalpy in series [1] was -14.8 kcal/mol. Further, in series [2], the Tm was determined as 44.3 °C.

GCTTATACGAAAGTAAGC (((..(((....)))))): the folding enthalpy in series [1] was -21.5 kcal/mol. In addition, the Tm in series [2] came to 37.4 °C.

As to GCTTATGGAAACATAAGC (((((((....))))))), the folding enthalpy in series [1] is -40.6 kcal/mol. In series [2], the Tm is 56 °C.

In the case of GCTTCAGGAAACTGAAAC (.(((((....))))).), the folding enthalpy in series [1] is -15 kcal/mol. Further, in series [2], the Tm was determined as 31.5 °C.

In the case of GCTTCCCGAAAGGGAGC (((.(((....)))))), the folding enthalpy in series [1] was -22.3 kcal/mol. Moreover, in series [2], the Tm stood at 57.1 °C.

On to GCTTCCGAAAGGACAGC ((((((....))).))), for which the folding enthalpy in series [1] was -24.4 kcal/mol. Further, in series [2], the Tm amounted to 47.8 °C.

Turning to GCTTCCGAAAGGATAGC ((((((....))).))), the folding enthalpy in series [1] was -24.9 kcal/mol. Also, in series [2], the Tm amounted to 48.7 °C.

With GCTTCCGGAAACGAAAGC ((((.((....)).)))), the folding enthalpy in series [1] was -29.7 kcal/mol. Besides, the Tm in series [2] is 43 °C.

Turning to GCTTCGCGAAAGCAGAGC (((..((....))..))), the folding enthalpy in series [1] is -18.2 kcal/mol. Also, in series [2], the Tm was found to be 48.3 °C.

Turning to GCTTCGCGAAAGCGGGGC ((..(((....)))..)), the folding enthalpy in series [1] is -18.5 kcal/mol. Further, the Tm in series [2] was found to be 57.9 °C.

With GCTTCGCGAAAGCGTCGC ((..(((....)))..)), the folding enthalpy in series [1] was -15.6 kcal/mol. In addition, the Tm in series [2] amounted to 41.4 °C.

Turning to GCTTCGCGAAAGCGTTGC ((..(((....)))..)), the folding enthalpy in series [1] is -20.3 kcal/mol. In addition, the Tm in series [2] was 47.2 °C.

Regarding GCTTCGCGAAAGCTATGC ((.(.((....)).).)), the folding enthalpy in series [1] was -13.4 kcal/mol. Besides, the Tm in series [2] came out at 43.5 °C.

As to GCTTCGGGAAACCAAAGC ((((.((....)).)))), the folding enthalpy in series [1] is -28.7 kcal/mol. For the same sequence, the Tm in series [2] was 41.1 °C.

For GCTTCGGGAAACCGAGGC ((.((((....)))).)), the folding enthalpy in series [1] is -42.3 kcal/mol. Also, the Tm in series [2] was determined as 53.5 °C.

As to GCTTCGTCGAAAGACAGC (((..(((....)))))), the folding enthalpy in series [1] was -11.5 kcal/mol. Moreover, the Tm in series [2] was 34.5 °C.

With GCTTCTGAAAAGAAGC ((((((....)))))), in series [1], the folding enthalpy is -31.9 kcal/mol. Besides, the Tm in series [2] is 60 °C.

Consider GCTTCTGGAAACAGAAAC (.(((((....))))).), for which, in series [1], the folding enthalpy is -17.7 kcal/mol. The Tm in series [2] turned out to be 32.2 °C.

As to GCTTGAACGAAAGTTAGC (((..(((....)))))), the folding enthalpy in series [1] is -13.7 kcal/mol. In series [2], the Tm stood at 36.1 °C.

Take GCTTGCACGAAAGTGAGC (((..(((....)))))): the folding enthalpy in series [1] was -17.3 kcal/mol. For the same sequence, the Tm in series [2] turned out to be 44.4 °C.

In the case of GCTTGCGAAAGCAACAGC ((((((....)))..))), the folding enthalpy in series [1] is -11.4 kcal/mol. Also, in series [2], the Tm is 44.4 °C.

With GCTTGCGAAAGCACAAGC ((((((....)))..))), the folding enthalpy in series [1] was -16.1 kcal/mol. Besides, the Tm in series [2] was 45.3 °C.

In the case of GCTTGCGAAAGCACTAGC ((((((....)))..))), the folding enthalpy in series [1] is -12.7 kcal/mol. Moreover, the Tm in series [2] came to 33.8 °C.

For GCTTGCGAAAGCAGTAGC ((((((....)))..))), the folding enthalpy in series [1] is -17.8 kcal/mol. The Tm in series [2] is 45.7 °C.

For the sequence GCTTGCGAAAGCATAGC ((((((....))).))), the folding enthalpy in series [1] is -18.9 kcal/mol. Also, the Tm in series [2] amounted to 55.3 °C.

For GCTTGCGAAAGCATGAGC ((((((....)))..))), the folding enthalpy in series [1] is -22.9 kcal/mol. In series [2], the Tm was 52.6 °C.

For GCTTGCTCGAAAGAGAGC (((..(((....)))))), in series [1], the folding enthalpy was -21.3 kcal/mol. In addition, in series [2], the Tm was 49.1 °C.

Turning to GCTTGGACGAAAGTCAGC (((..(((....)))))), the folding enthalpy in series [1] was -16.7 kcal/mol. Besides, in series [2], the Tm was 42.1 °C.

Take GCTTGGCGAAAGCAAGGC ((.(.((....)).).)): the folding enthalpy in series [1] is -14.9 kcal/mol. Also, in series [2], the Tm was 45.6 °C.

Consider GCTTGGCGAAAGCCATGC ((.((((....)))).)), for which the folding enthalpy in series [1] was -27.2 kcal/mol. Further, the Tm in series [2] is 65.4 °C.

For the sequence GCTTGGCGAAAGCCCTGC ((..(((....)))..)), the folding enthalpy in series [1] was -13.6 kcal/mol. In addition, the Tm in series [2] came out at 40.2 °C.

As for GCTTGGCGAAAGCCGTGC ((..(((....)))..)), the folding enthalpy in series [1] is -15.3 kcal/mol. In series [2], the Tm is 53.4 °C.
